Results taken from ChEMBL document CHEMBL4145466, “Design, synthesis, and biological evaluation of novel combretastatin A-4 thio derivatives as microtubule targeting agents” (Eur J Med Chem, 2018).
Calls of active or inactive are those of the source. The rule behind the calls is not given here.

Key:
[1] = test system: MCF7; assay: Cell cycle arrest in human MCF7 cells assessed as accumulation of cells at G2/M phase at 0.1 to 1 uM after 24 hrs by propidium iodide staining-based FACS analysis; assay type: functional
In short: (§1)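 Cells were seeded at 5 × 10^5 per well in DMEM with 10% FBS and left overnight, then exposed to 0.1, 0.5 or 1 µM for 24 h. DMSO served as the negative control and 50 nM camptothecin as the positive control. Cells were trypsinized, fixed in 70% ethanol for 30 min at 4 °C, stained with 50 µg/mL PI plus 100 µg/mL RNase A for 30 min in the dark, and analysed by flow cytometry. Results are mean ± SD of three experiments, compared by ANOVA with Dunnett's test.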

[2] = test system: HeLa; assay: Cytotoxicity against human HeLa cells after 48 hrs by MTT assay; assay type: functional, cell-based
In short: (§2)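 Cells in DMEM with 10% FBS were plated at 2 × 10^4 per well and left overnight, then treated for 48 h at 0.6–20 µM (six concentrations) from 10 mM DMSO stocks. MTT was added for 2 h, and formazan was dissolved in DMSO and read at 570 nm. Viability was expressed as % of control, with IC50 taken from dose-response curves. Results are mean ± SD of three independent experiments.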

[3] = test system: A549; assay: Cytotoxicity against human A549 cells after 48 hrs by MTT assay; assay type: functional, cell-based; settings: A549, 48 h
[4] = test system: HaCaT; assay: Cytotoxicity against human HaCaT cells after 48 hrs by MTT assay; assay type: cell-based; in short: as §2
[5] = Inhibition of porcine tubulin polymerization after 1 hr by spectrophotometric analysis; set-up: species or system Sus scrofa
In short: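 Polymerization was started by shifting from 4 °C to 37 °C, and absorbance was followed at 37 °C for 60 min. The vehicle served as control.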

[6] = test system: A-431; assay: Cell cycle arrest in human A431 cells assessed as accumulation of cells at G2/M phase at 0.1 to 1 uM after 24 hrs by propidium iodide staining-based FACS analysis; assay type: functional; in short: as §1
[7] = test system: MDA-MB-231; assay: Cell cycle arrest in human MDA-MB-231 cells assessed as accumulation of cells at G2/M phase at 0.1 to 1 uM after 24 hrs by propidium iodide staining-based FACS analysis; assay type: functional; in short: as §1
[8] = target: T1, Tubulin (Homo sapiens) (UniProt P68371+Q9H4B7+P0DPH7+P68366+Q13509+Q71U36+P04350+Q3ZCM7+P07437+P68363+Q9BQE3+Q6PEY2+Q13885+Q9BVA1+Q9BUF5); assay: Inhibition of tubulin polymerization in human MCF7 cells assessed as micronuclei formation at 1 uM after 24 hrs by ELISA; assay type: cell-based
[9] = target: T1, Tubulin (Homo sapiens); assay: Inhibition of tubulin polymerization in human HeLa cells assessed as micronuclei formation at 1 uM after 24 hrs by ELISA; assay type: cell-based
[10] = target: T1, Tubulin (Homo sapiens); assay: Inhibition of tubulin polymerization in human SKOV3 cells assessed as micronuclei formation at 1 uM after 24 hrs by ELISA; assay type: cell-based
[11] = test system: Tubulin; assay: Inhibition of tubulin polymerization in human HaCaT cells assessed as micronuclei formation at 1 uM after 24 hrs by ELISA; assay type: cell-based
[12] = target: T1, Tubulin (Homo sapiens); assay: Inhibition of tubulin polymerization in human A431 cells assessed as micronuclei formation at 1 uM after 24 hrs by ELISA; assay type: cell-based
[13] = target: T1, Tubulin (Homo sapiens); assay: Inhibition of tubulin polymerization in human MCF7 cells assessed as micronuclei formation at 1 uM after 24 hrs by Hoechst 33258/FITC staining-based […] analysis; assay type: cell-based
In short: (§3)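 Cells seeded at 12.5 × 10^4 per well and exposed to 1 µM compound for 24 h. Nuclei were stained with Hoechst 33258 (10 µg/mL, 30 min, 37 °C), then fixed in 4% formaldehyde/PBS (15 min, RT). Cells were permeabilized with 1% Triton X-100, blocked with 2% BSA/PBS for 1 h, and incubated with anti-α-tubulin-FITC (1:50) overnight at 4 °C. Imaged by fluorescence microscopy.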

[14] = target: T1, Tubulin (Homo sapiens); assay: Inhibition of tubulin polymerization in human MDA-MB-231 cells assessed as micronuclei formation at 1 uM after 24 hrs by Hoechst 33258/FITC staining-based flow cytometric analysis; assay type: cell-based
[15] = target: T1, Tubulin (Homo sapiens); assay: Inhibition of tubulin polymerization in human HeLa cells assessed as micronuclei formation at 1 uM after 24 hrs by Hoechst 33258/FITC staining-based […] analysis; assay type: cell-based; in short: as §3
[16] = target: T1, Tubulin (Homo sapiens); assay: Inhibition of tubulin polymerization in human SKOV3 cells assessed as micronuclei formation at 1 uM after 24 hrs by Hoechst 33258/FITC staining-based flow cytometric analysis; assay type: cell-based; in short: as §3
[17] = test system: Tubulin; assay: Inhibition of tubulin polymerization in human HaCaT cells assessed as micronuclei formation at 1 uM after 24 hrs by Hoechst 33258/FITC staining-based […]; assay type: cell-based; in short: as §3
[18] = test system: HaCaT; assay: Induction of apoptosis in human HaCaT cells after 24 hrs by FITC Annexin V/propidium iodide staining-based FACScan flow cytometric analysis; assay type: cell-based
In short: (§4)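 After 24 h of compound exposure, 1 × 10^6 cells were labelled with annexin V-FITC and PI for 15 min at 25 °C in the dark. They were read on a FACScan with 488 nm excitation, detecting FITC at 525 nm and PI at 620 nm. Results are mean ± SD of three independent experiments, with Dunnett's test against control.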

[19] = test system: MCF7; assay: Induction of apoptosis in human MCF7 cells after 24 hrs by FITC Annexin V/propidium iodide staining-based FACScan flow cytometric analysis; assay type: functional, cell-based; in short: as §4
[20] = test system: MDA-MB-231; assay: Induction of apoptosis in human MDA-MB-231 cells after 24 hrs by FITC Annexin V/propidium iodide staining-based FACScan flow cytometric analysis; assay type: functional, cell-based; in short: as §4
[21] = test system: HeLa; assay: Induction of apoptosis in human HeLa cells after 24 hrs by FITC Annexin V/propidium iodide staining-based FACScan flow cytometric analysis; assay type: functional, cell-based; in short: as §4
[22] = test system: SK-OV-3; assay: Induction of apoptosis in human SKOV3 cells after 24 hrs by FITC Annexin V/propidium iodide staining-based FACScan flow cytometric analysis; assay type: functional, cell-based; in short: as §4
[23] = test system: A-431; assay: Induction of apoptosis in human A431 cells after 24 hrs by FITC Annexin V/propidium iodide staining-based FACScan flow cytometric analysis; assay type: functional, cell-based; in short: as §4
[24] = target: T1, Tubulin (Homo sapiens); assay: Inhibition of tubulin polymerization in human MCF7 cells assessed as perturbation in cytoskeleton structure at 1 uM after 24 hrs by ELISA; assay type: cell-based
[25] = target: T1, Tubulin (Homo sapiens); assay: Inhibition of tubulin polymerization in human A431 cells assessed as perturbation in cytoskeleton structure at 1 uM after 24 hrs by ELISA; assay type: cell-based
[26] = test system: Tubulin; assay: Inhibition of tubulin polymerization in human HaCaT cells assessed as perturbation in cytoskeleton structure at 1 uM after 24 hrs by ELISA; assay type: cell-based
[27] = target: T1, Tubulin (Homo sapiens); assay: Inhibition of tubulin polymerization in human SKOV3 cells assessed as perturbation in cytoskeleton structure at 1 uM after 24 hrs by ELISA; assay type: cell-based
[28] = target: T1, Tubulin (Homo sapiens); assay: Inhibition of tubulin polymerization in human MCF7 cells assessed as perturbation in cytoskeleton structure at 1 uM after 24 hrs by Hoechst 33258/FITC staining-based flow cytometric analysis; assay type: cell-based; in short: as §3
[29] = target: T1, Tubulin (Homo sapiens); assay: Inhibition of tubulin polymerization in human A431 cells assessed as perturbation in cytoskeleton structure at 1 uM after 24 hrs by Hoechst 33258/FITC staining-based flow cytometric analysis; assay type: cell-based
[30] = target: T1, Tubulin (Homo sapiens); assay: Inhibition of tubulin polymerization in human HeLa cells assessed as perturbation in cytoskeleton structure at 1 uM after 24 hrs by Hoechst 33258/FITC staining-based flow cytometric analysis; assay type: cell-based

Row | SMILES | Activity [1] | IC50 [2] [nM] | IC50 [3] [nM] | IC50 [4] [nM] | IC50 [5] [nM] | Activity [6] | Activity [7] | inhibition [8] | inhibition [9] | inhibition [10] | inhibition (INH) [11] | inhibition [12] | inhibition [13] | inhibition [14] | inhibition [15] | inhibition [16] | inhibition (INH) [17] | Activity [18] | Activity [19] | Activity [20] | other results
1 | COc1ccc(-c2ocnc2-c2cc(Br)c(OC)c(OC)c2)cc1SC | Active | 630 | > 20000 | 520 | 850 | Active | Active | Active | Active | Active | Active | Active | Active | Active | Active | Active | Active | Dose-dependent effect | Dose-dependent effect | Dose-dependent effect | Activity [21]: Dose-dependent effect; Activity [22]: Dose-dependent effect; Activity [23]: Dose-dependent effect; inhibition [24]: Active; inhibition [25]: Active; inhibition (INH) [26]: Active; inhibition [27]: Active; inhibition [28]: Active; inhibition [29]: Active; inhibition [30]: Active
2 | COc1ccc(-c2ocnc2-c2cc(OC)c(SC)c(OC)c2)cc1O | Active | 9 | > 20000 | 320 | 1050 | Active | Active | Active | Active | Active | Active | Active | Active | Active | Active | Active | Active | Dose-dependent effect | Dose-dependent effect | Dose-dependent effect | Activity [21]: Dose-dependent effect; Activity [22]: Dose-dependent effect; Activity [23]: Dose-dependent effect; inhibition [24]: Active; inhibition [25]: Active; inhibition (INH) [26]: Active; inhibition [27]: Active; inhibition [28]: Active; inhibition [29]: Active; inhibition [30]: Active
